System: MS2 coat protein
Test: apparent Kd, MS2 coat protein; higher = weaker binding; RNA-MaP array; FMN 200 µM where present
Procedure, shortened: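 Designs on Illumina sequencing-chip clusters, transcribed by stalled E. coli RNA polymerase, were exposed to SNAP-549-labelled MS2 coat protein in doubling steps from 0.7 or 1.5 nM up to 3 µM, without and then with constant ligand. The buffer held 100 mM Tris-HCl pH 7.5, 80 mM KCl, 4 mM MgCl2, BSA, DTT, yeast tRNA and Tween-20. Apparent Kd values are medians of filtered per-cluster binding-curve fits to green signal normalised to red-channel RNA signal and control-cluster median Fmax.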

[1] = designed as: ON switch for flavin mononucleotide, no ligand
[2] = ligand present: flavin mononucleotide, designed as: ON switch for flavin mononucleotide
[3] = designed as: OFF switch for flavin mononucleotide, no ligand
[4] = ligand present: flavin mononucleotide, designed as: OFF switch for flavin mononucleotide

Row | Sequence | apparent Kd [1] | apparent Kd [2] | apparent Kd [3] | apparent Kd [4]
1 | GCUGUCGCAUGAGGAUAUGGUCAGCUUUGCUGACCAGAAGGCAUGUCAAUAGACAUGAGGAUCACCCAUGUAGUAAAGACGGCU | 313 nM | 32.4 nM | – | –
2 | GCUUGUAGAGGAUAUACAAGGGCCUUAGCGAAUAACACCGCACAUGAGGAUCACCCAUGUAGAAGGCUACCACC | – | – | 15.6 nM | 77.6 nM
3 | GCUUGUAGAGGAUAUACAAGGGCCUUAGCGGAAAACUCCGCACAUGAGGAUCACCCAUGUAGAAGGCUACCACC | – | – | 16.1 nM | 97.9 nM
4 | GGAAAGCGAGGAUAUACAUGAGGAUCACCCAUGUAAAAGAAAAGAAAAGAAAGAAAAUGUAGAAGGCGCAAAAA | – | – | 47.8 nM | 48.4 nM
5 | GGAAAGCGAGGAUAUACAUGAGGAUCACCCAUGUAAACAAACAAACAAACAAACAAAUGUAGAAGGCGCAAAAC | – | – | 43.9 nM | 43 nM
6 | GGAAAUCAUGUAGGAUAUGCAUGGCGAAGCUACGCAGAAGGACAUGAGGAUCACCCAUGUGCUAGCUACCGGAUACGGUGGCAA | – | – | 78.8 nM | 288 nM
7 | GGAAAUCAUGUAGGAUAUGCAUGGCGAAGCUACGCAGAAGGACAUGAGGAUCACCCAUGUUAUAGCGUCCGAGUAAGGAUGCAA | – | – | 42.1 nM | 123 nM
8 | GGAAGACAAAGUCUUCCAAAUCGAACAUGAGGAUCACCCAUGUAGGAUAUGCUACUCAAAGAGUAGCAGAAGGACAUGUGCUUU | – | – | 40.1 nM | 193 nM
9 | GGACCGCGCAGAGUUGACGGUCGGCAGGAUAUGACAUGAGGAUCACCCAUGUGAACUCCAUUGGGUCAGAAGGGCCACGACGAA | – | – | 21.1 nM | 77.3 nM
10 | GGACGUCACAUCUACAUGAGGAUCACCCAUGUCAAAAGACAUGAGGAUAUGCUACCUAAUUGGUAGCAGAAGGCAUGGACGUCC | 1070 nM | 71.5 nM | – | –
11 | GGACGUCACAUUUACAUGAGGAUCACCCAUGUCAAAAGACAUGAGGAUAUGGAUGCGAAACGCAUCCAGAAGGCAUGGACGUCC | 286 nM | 27.8 nM | – | –
12 | GGAGAACAUGAGGAUCACCCAUGUGGAUGGGCGCUAGGAUAUGCGGGAGGGUGAAGAGAAGCAGAAGGAGUGGAUA | 77.6 nM | 76.1 nM | – | –
13 | GGAGACCUCACAGGAUAUGCUGGACUUUGUCCAGCAGAAGGGUGAACACAUGAGGAUCACCCAUGUGGUCUCCAAAUAUUUAAU | 816 nM | 74.2 nM | – | –
14 | GGAGCACACAUUAACAUGAGGAUCACCCAUGUCAAAAGACAUGAGGAUAUGGUUCCGAAAAGGAUCCAGAAGGCAUGGUGCUCC | 356 nM | 15.5 nM | – | –
15 | GGAGCACACAUUAACAUGAGGAUCACCCAUGUCAAUAGACAUGAGGAUAUGGAUCCGAAAAGGAUCCAGAAGGCAUGGUGCUCC | 130 nM | 10 nM | – | –
16 | GGAGCACAUGAAUACAUGAGGAUCACCCAUGUCGAAUGAUAUGAGGAUAUGGAUCGGAAAACGAUCUAGAAGGCAUAGUGCUCC | 76.5 nM | 10.2 nM | – | –
17 | GGAGCACGCACAGGAUAUCCGGCGACGCUCGUCGGAGAAGGGUGACAUGAGGAUCACCCAUGUACGUGCAACUCAGUUUGAGAG | 43.6 nM | 36.1 nM | – | –
18 | GGAGCCGGUACUGAGGAUAUUCAUAUUAAAACAUGAGGAUCACCCAUGUAGGCCAGAAGGCCUUGGGAGAAGGCAGAUCGGCUCC | 408 nM | 25.9 nM | – | –
19 | GGAGGGCCUCGAGGAUAUCGCUGCGGUCGUCUGACAUGAGGAUCACCCAUGUGAGAAGGCGAGGCUACUGACUAUGCCCGUUAU | – | – | 27.9 nM | 275 nM
20 | GGAUAGGACAGAGGAUAUACGGAUAGGAUCUACUAUCCUCCUUAAAUAACAUGAGGAUCACCCAUGUAGAAGGCUGUCCUAUCG | – | – | 16.9 nM | 40.5 nM
21 | GGAUAGGACAGAGGAUAUACGGCUAGGAGAUACUAGCUACUAUUCCUCACAUGAGGAUCACCCAUGUAGAAGGCUGUCCUAUCG | – | – | 17.6 nM | 140 nM
22 | GGAUAGGACAGAGGAUAUACGUGCUAGAGAUACUAGCAAAAUCUCCUCACAUGAGGAUCACCCAUGUAGAAGGCUGUCCUAUCG | – | – | 9.85 nM | 201 nM
23 | GGAUAGGACAGAGGAUAUACGUGCUAGAGAUACUAGCAAAAUUUACUCACAUGAGGAUCACCCAUGUAGAAGGCUGUCCUAUCG | – | – | 5.09 nM | 22.2 nM

From the EternaBench riboswitch data
